Test results as given in ChEMBL document CHEMBL4627249, “New modification strategy of matrine as Hsp90 inhibitors based on its specific L conformation for cancer treatment” (Bioorg Med Chem, 2020).
Activity calls are given as the source filed them. The rule behind the calls is not given here.

Columns and labels:
[1] = target: Heat shock protein HSP90 (Homo sapiens) (UniProt P07900+P08238)
MDA-MB-231 = assay: Antiproliferative activity against human MDA-MB-231 cells assessed as reduction in cell viability after 48 hrs by MTT assay; assay type: functional, cell-based; conditions: MDA-MB-231, 48 h
HepG2 = assay: Antiproliferative activity against human HepG2 cells assessed as reduction in cell viability after 48 hrs by MTT assay; assay type: functional, cell-based; conditions: HepG2, 48 h
Outline: (§1)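 HepG2 or HeLa cells in DMEM with 10% FBS and 1% penicillin-streptomycin were preincubated 24 h (37 °C, 5% CO2). They were then exposed for 48 h to 1, 5, 10, 20, 50 and 100 µM, diluted in medium from DMSO stocks. MTT (5 mg/mL, 20 µL) was added for 4 h, formazan dissolved in DMSO, and A490 read. Each concentration was run in triplicate. IC50 is the mean from dose-response curves of at least three independent experiments; cisplatin was the positive control.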

HeLa = assay: Antiproliferative activity against human HeLa cells assessed as reduction in cell viability after 48 hrs by MTT assay; assay type: functional, cell-based
Outline: as §1

SMILES | ΔTm [1] [°C] | IC50 (MDA-MB-231) [µM] | IC50 (HepG2) [µM] | IC50 (HeLa) [µM] | deltaTm [1]
O=C1CCC[C@@H]2[C@H]3CCCN4CCC[C@@H](CN12)[C@@H]34 [MATRINE] | 0.04 | 5370 | 4510 | 4330 | –
Nc1c2c(nc3ccccc13)N1C[C@@H]3CCCN4CCC[C@@H]([C@H]34)[C@H]1CC2 | -3.12 | 22.2 | 14.3 | 23.3 | –
N#Cc1ccccc1/N=C1\CCC[C@@H]2[C@H]3CCCN4CCC[C@@H](CN12)[C@@H]34 | -1.44 | > 100 | > 100 | > 100 | –
Clc1ccc(/N=C2\CCC[C@@H]3[C@H]4CCCN5CCC[C@@H](CN23)[C@@H]45)cc1 | – | 73.4 | > 100 | > 100 | inactive
Nc1c2c(nc3ccc([N+](=O)[O-])cc13)N1C[C@@H]3CCCN4CCC[C@@H]([C@H]34)[C@H]1CC2 | -0.24 | 24.4 | 35.1 | 69.2 | –
Nc1c2c(nc3ccc(F)cc13)N1C[C@@H]3CCCN4CCC[C@@H]([C@H]34)[C@H]1CC2 | -2.3 | 37.3 | 13.1 | 18.8 | –
CC(C)c1ccc(/N=C2\CCC[C@@H]3[C@H]4CCCN5CCC[C@@H](CN23)[C@@H]45)cc1 | -1.24 | 77.5 | 96.6 | 93.3 | –
COc1ccc2nc3c(c(N)c2c1)CC[C@@H]1[C@H]2CCCN4CCC[C@@H](CN31)[C@@H]24 | -5.48 | 21.2 | 10.9 | 18 | –
Cc1c(/N=C2\CCC[C@@H]3[C@H]4CCCN5CCC[C@@H](CN23)[C@@H]45)cccc1[N+](=O)[O-] | -1.06 | > 100 | 86.1 | > 100 | –
